Active and inactive are the calls of the source. The rule behind the calls is not given here.
Assays:
[1] = target: Histone deacetylase (HDAC1 and HDAC2) (Homo sapiens, UniProt Q13547+Q92769); test: Inhibition of HDAC1/HDAC2 in human HeLa cells nuclear extract preincubated for 5 mins before Boc-Lys (acetyl)-AMC substrate addition for 30 mins by microplate reader analysis; format: cell-based
Aminopeptidase N [2] = target: T1, Aminopeptidase N (Sus scrofa, UniProt P15145); test: Inhibition of APN in porcine kidney microsomes preincubated for 5 mins before L-leu-p-nitroanilide substrate addition for 30 mins by plate reader analysis
T1 sequence (P15145 whole entry): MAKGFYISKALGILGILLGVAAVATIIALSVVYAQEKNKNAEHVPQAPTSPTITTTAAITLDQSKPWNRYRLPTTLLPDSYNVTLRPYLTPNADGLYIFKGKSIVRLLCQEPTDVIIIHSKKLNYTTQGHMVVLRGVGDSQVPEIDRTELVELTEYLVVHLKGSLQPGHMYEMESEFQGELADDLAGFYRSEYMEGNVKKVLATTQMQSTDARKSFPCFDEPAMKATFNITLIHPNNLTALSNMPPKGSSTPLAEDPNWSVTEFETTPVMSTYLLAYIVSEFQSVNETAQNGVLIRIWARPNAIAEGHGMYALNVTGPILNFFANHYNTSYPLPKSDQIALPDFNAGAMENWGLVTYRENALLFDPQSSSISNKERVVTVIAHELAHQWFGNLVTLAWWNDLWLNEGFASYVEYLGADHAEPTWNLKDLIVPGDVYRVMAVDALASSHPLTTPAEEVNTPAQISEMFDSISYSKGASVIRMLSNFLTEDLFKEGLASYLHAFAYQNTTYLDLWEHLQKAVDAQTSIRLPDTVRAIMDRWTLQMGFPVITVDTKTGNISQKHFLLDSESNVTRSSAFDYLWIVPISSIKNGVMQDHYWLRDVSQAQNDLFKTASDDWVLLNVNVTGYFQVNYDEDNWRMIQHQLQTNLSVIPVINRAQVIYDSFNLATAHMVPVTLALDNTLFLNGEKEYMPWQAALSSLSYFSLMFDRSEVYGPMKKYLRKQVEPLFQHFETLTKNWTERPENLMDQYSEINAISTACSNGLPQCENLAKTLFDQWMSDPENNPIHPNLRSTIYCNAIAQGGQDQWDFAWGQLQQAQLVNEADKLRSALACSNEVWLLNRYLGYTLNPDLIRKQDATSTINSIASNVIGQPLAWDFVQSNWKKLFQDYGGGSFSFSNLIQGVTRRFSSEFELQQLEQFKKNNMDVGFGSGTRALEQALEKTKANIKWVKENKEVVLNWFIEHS

ES2 = test: Antiinvasive activity against human ES2 cells assessed as reduction in cell invasion at 150 uM after 8 hrs by crystal violet staining based Matrigel assay; format: functional
Summary of the method: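 Matrigel-coated transwell chambers rehydrated 2 h in RPMI-1640 + 1% FBS; lower chamber RPMI-1640 + 10% FBS. Compounds in 1% FBS medium added to the upper chamber with ES-2 cells (1 × 10^5/well) at the same time; invasion 8 h at 37 °C. Non-invaded cells swabbed off; remaining cells fixed, stained with 0.1% crystal violet, counted in five random fields (×100) per insert; mean of three independent experiments.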

Aminopeptidase N [3] = target: Aminopeptidase N (Homo sapiens, UniProt P15144); test: Inhibition of APN in human ES2 cells preincubated for 5 mins before L-leu-p-nitroanilide substrate addition for 1 hr by photometry; format: cell-based
Summary of the method: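 ES-2 ovarian clear cell carcinoma cell suspension (1 × 10^5 cells/well) used as the APN source in 10 mM PBS pH 7.4; inhibitors in buffer with 0.2% DMSO final. Pre-incubation 5 min at room temperature, then L-Leu-p-nitroanilide added, 1 h at 37 °C. Supernatant after centrifugation read by UV-Vis spectrophotometry; IC50 from regression of concentration/inhibition-rate data.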

H22 = test: Antimetastasis activity against mouse H22 cells implanted in mouse assessed as inhibition of tumour growth at 80 mg/kg/day, po administered 6 days/week for 2 weeks; format: functional
Summary of the method: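 H22 tumour cells given to mice via the caudal vein; animals randomly divided into 3 groups. Control received the same volume of excipient; the other groups received inhibitor orally at 80 mg/kg/day, 6 days/week for 2 weeks.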

Chain of Aminopeptidase N (Homo sapiens, UniProt P15144) (P15144 whole entry): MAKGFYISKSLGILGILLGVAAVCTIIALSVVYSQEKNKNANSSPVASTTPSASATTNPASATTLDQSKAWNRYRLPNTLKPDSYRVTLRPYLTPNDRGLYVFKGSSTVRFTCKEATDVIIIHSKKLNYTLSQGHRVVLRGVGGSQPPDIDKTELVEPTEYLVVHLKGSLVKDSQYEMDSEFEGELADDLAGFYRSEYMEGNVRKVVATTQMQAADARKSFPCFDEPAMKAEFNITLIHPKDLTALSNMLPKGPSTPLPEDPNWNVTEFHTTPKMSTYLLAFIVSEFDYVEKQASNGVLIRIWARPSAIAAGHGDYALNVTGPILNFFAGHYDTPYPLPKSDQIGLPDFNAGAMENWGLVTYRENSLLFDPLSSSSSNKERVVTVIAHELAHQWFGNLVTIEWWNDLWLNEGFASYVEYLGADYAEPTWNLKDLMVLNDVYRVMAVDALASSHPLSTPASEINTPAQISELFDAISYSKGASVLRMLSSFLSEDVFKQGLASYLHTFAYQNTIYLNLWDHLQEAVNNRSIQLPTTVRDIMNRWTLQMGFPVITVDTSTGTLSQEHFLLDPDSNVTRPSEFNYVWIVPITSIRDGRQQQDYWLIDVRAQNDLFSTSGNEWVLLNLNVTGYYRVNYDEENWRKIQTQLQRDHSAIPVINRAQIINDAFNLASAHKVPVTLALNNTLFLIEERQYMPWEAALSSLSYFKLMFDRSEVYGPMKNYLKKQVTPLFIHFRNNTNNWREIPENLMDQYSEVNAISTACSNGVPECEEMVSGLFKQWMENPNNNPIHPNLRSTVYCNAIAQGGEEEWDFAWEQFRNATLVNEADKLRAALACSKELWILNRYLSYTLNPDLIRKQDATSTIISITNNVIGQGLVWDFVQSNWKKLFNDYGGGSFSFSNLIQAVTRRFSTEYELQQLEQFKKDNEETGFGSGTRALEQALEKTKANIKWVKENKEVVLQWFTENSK

Row | SMILES | IC50 [1] [nM] | IC50 (Aminopeptidase N [2]) [nM] | IC50 (Aminopeptidase N [3]) [nM] | inhibition (ES2) | inhibition in vivo at 80 mg/kg/day (H22) [%]
1 | CC(C)C[C@H](NC(=O)Nc1ccc(F)cc1F)C(=O)NO | > 100000 | 340 | – | – | –
2 | Cc1cccc(C)c1NC(=O)N[C@@H](CC(C)C)C(=O)NO | > 100000 | 20 | 120 | Active | 91.7
3 | CC(C)C[C@H](NC(=O)NCc1ccc(F)cc1F)C(=O)NO | > 100000 | 330 | – | – | –
4 | Cc1ccc(CNC(=O)N[C@@H](CC(C)C)C(=O)NO)cc1C | > 100000 | 440 | – | – | –
5 | CC(C)C[C@H](NC(=O)NCc1c(Cl)cccc1Cl)C(=O)NO | > 100000 | 580 | – | – | –
6 | CC(C)C[C@H](NC(=O)NCc1c(F)cccc1F)C(=O)NO | > 100000 | 690 | – | – | –
7 | CC(C)C[C@H](NC(=O)Nc1ccc(Cl)cc1Cl)C(=O)NO | > 100000 | 560 | – | – | –
8 | CC(C)C[C@H](NC(=O)Nc1c(F)cccc1F)C(=O)NO | > 100000 | 230 | – | – | –
9 | COc1ccc(NC(=O)N[C@@H](CC(C)C)C(=O)NO)cc1F | > 100000 | 420 | – | – | –

Further lines, with some results ahead:

Row | IC50 [1] [nM] | IC50 (Aminopeptidase N [2]) [nM] | IC50 (Aminopeptidase N [3]) [nM] | SMILES | inhibition (ES2) | inhibition in vivo at 80 mg/kg/day (H22) [%]
10 | > 100000 | – | – | CC(C)C[C@H](NC(=O)Nc1ccccc1)C(=O)NO | – | –
11 | > 100000 | 80 | – | Cc1cc(C)c(NC(=O)N[C@@H](CC(C)C)C(=O)NO)c(C)c1 | – | –
12 | > 100000 | 460 | – | COc1ccc(CNC(=O)N[C@@H](CC(C)C)C(=O)NO)c(OC)c1 | – | –
13 | > 100000 | 70 | – | Cc1cccc(CNC(=O)N[C@@H](CC(C)C)C(=O)NO)c1C | – | –
14 | > 100000 | 420 | – | CC(C)C[C@H](NC(=O)NCc1ccc(F)c(F)c1)C(=O)NO | – | –
15 | > 100000 | 180 | – | Cc1ccc(NC(=O)N[C@@H](CC(C)C)C(=O)NO)c(C)c1 | – | –
16 | > 100000 | 460 | – | COc1ccc(NC(=O)N[C@@H](CC(C)C)C(=O)NO)c(OC)c1 | – | –
17 | > 100000 | 90 | – | Cc1ccc(NC(=O)N[C@@H](CC(C)C)C(=O)NO)cc1Cl | – | –
18 | > 100000 | 50 | – | CC(C)C[C@H](NC(=O)Nc1c(C(C)C)cccc1C(C)C)C(=O)NO | – | –
19 | > 100000 | – | – | CC(C)C[C@H](NC(=O)[C@@H](O)[C@H](N)Cc1ccccc1)C(=O)O [UBENIMEX] | Active | 75.9
20 | > 100000 | 30 | 280 | CCc1cccc(CC)c1NC(=O)N[C@@H](CC(C)C)C(=O)NO | Active | –
